Sampled rows, rich in hits. Any-hit rate of the full collection: about 0.77%.
bIAP inhibitor = bovine intestinal alkaline phosphatase inhibitors, primary screen, selectivity assay for TNAP inhibitor project, biochemical, bovine IAP, CDP-star luminescence; alkaline phosphatase, intestinal [Bos taurus]; inhibition, % at 20 µM; purified bovine IAP, 30 min; 190,000 tested, under 10 active; AID 1019, 2008;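 active = over 50% inhibition of intestinal alkaline phosphatase at 20 µM in the single-dose screen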
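Incubation: 30 min reaction at room temperature / Material: purified bovine intestinal alkaline phosphatase (IAP) enzyme / Input: enzyme at 1/65,000,000 dilution / Dosing: 20 µM single dose / Signal: CDP-star luminescence signal / Reagent: CDP-star chemiluminescent phosphatase substrate, 30 µM final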
hIAP act = human IAP activators, primary screen, biochemical, luminescence, uHTS. purified human IAP, CDP-Star luminescence, 30 min; hits give high values; 1 = vehicle-only enzyme, 0 = enzyme-free background. activation factor at 10 µM. AID 2524, 2010. actives 0.16% (n = 330,000). Intestinal-type alkaline phosphatase (Homo sapiens), P09923;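 active = activation factor of the enzyme at least 2-fold when tested at 20 µM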
Target sequence (P09923 whole entry, looked up): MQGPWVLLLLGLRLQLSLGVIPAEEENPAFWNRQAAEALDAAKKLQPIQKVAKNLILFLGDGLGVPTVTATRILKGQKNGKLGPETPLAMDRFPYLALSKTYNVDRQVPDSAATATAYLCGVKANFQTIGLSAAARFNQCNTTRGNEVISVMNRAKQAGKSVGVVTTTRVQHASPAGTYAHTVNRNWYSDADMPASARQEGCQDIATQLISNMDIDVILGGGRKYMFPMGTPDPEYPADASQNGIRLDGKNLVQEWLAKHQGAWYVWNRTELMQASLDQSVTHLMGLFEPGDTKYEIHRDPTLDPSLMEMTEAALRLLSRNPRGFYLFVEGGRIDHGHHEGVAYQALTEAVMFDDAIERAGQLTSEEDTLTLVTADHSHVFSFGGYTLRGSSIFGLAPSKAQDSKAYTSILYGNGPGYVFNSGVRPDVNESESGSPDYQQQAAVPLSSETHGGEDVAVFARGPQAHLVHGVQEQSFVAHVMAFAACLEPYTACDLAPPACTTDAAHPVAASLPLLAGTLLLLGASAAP
hIAP block = human IAP inhibitors, primary screen, biochemical, luminescence, uHTS. Intestinal-type alkaline phosphatase (Homo sapiens), P09923. purified IAP, CDP-Star luminescence, 30 min. inhibition, % at 10 µM. actives 0.12% (n = 330,000);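 active = inhibition reaching a set limit with compound at 10 µM in the primary screen, cut at about 35% in these data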;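 note: plate controls were DMSO wells with enzyme for no effect and no-enzyme buffer wells for full effect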
mIAP inh = inhibitors of mouse IAP, primary screen, biochemical, luminescence, uHTS; intestinal alkaline phosphatase [Mus musculus]; purified mouse IAP, CDP-Star luminescence, 30 min; inhibition, % at 10 µM; actives 0.2% (n = 330,000); AID 2806, 2010;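 active = inhibition of at least 40% at 10 µM in the primary screen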;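 note: plate controls were DMSO with enzyme for no effect and no enzyme wells for full effect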
mIAP activ = activators of mouse IAP, primary screen, biochemical, luminescence, uHTS; intestinal alkaline phosphatase [Mus musculus]; muIAP, CDP-Star luminescence, 30 min; hits give high values; 1 = vehicle-only enzyme signal, 0 = enzyme-free wells; activation factor at 10 µM; actives 0.24% (n = 330,000);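 active = activation factor of at least 2 at 20 µM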
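Assay system: mouse IAP enzyme / Compound: DMSO-dissolved test compounds / Timing: 30 min, room temperature / Measured by: luminescence from enzymatic CDP-Star hydrolysis / Control set: DMSO-only wells, enzyme-free buffer wells as negative control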
bIAP activator = bovine intestinal alkaline phosphatase activators, primary screen, biochemical, bovine IAP, CDP-star luminescence. alkaline phosphatase, intestinal [Bos taurus]. purified bovine IAP, 30 min; hits give high values; fold of DMSO-control signal, blank-subtracted. activation factor at 20 µM. actives 0.17% (n = 200,000);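 active = activation factor of 2 or more at 20 µM, a signal rise over negative controls twice the positive control's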
* hit, by the source's call; / = no result shown.

SMILES	bIAP inhibitor	hIAP act	hIAP block	mIAP inh	mIAP activ	bIAP activator
CC(C)(C)c1ccc(C(CC(=O)O)NC(=O)Cc2ccc(Cl)cc2)cc1 (configuration not stated)	/	0.803	19.7	-8.2	1.08	/
Nc1ccc2nc(CCCCCCCCc3nc4ccc(N)cc4[nH]3)[nH]c2c1	-95.4	1.44	-44.0	-10.4	1.1	2*
Cc1ccc(-n2nc(C)c(C(=O)Nc3cccc(C(=O)NC4CC4)c3)n2)c(C)c1	/	1.17	-16.7	-15.9	1.16	/
CCN(CC)S(=O)(=O)c1ccc(N2CCN(C)CC2)c(NC(=O)CSCC(=O)Nc2cccc(C)c2)c1	/	1.07	-7.5	-0.2	1	/
S=C(NCCCc1ccccc1)Nc1ccccc1Cl	3.4	1.04	-3.9	-162.9	2.63*	1
COc1cc(CNCc2ccccn2)ccc1OCc1ccc(Cl)c(Cl)c1	-141.8	1.21	-21.4	-19.5	1.2	2.4*
O=C(N=C1SC2CS(=O)(=O)CC2N1c1ccc(Br)cc1)C1CCCO1 (configuration not stated)	/	0.78	22.0	4.3	0.957	/
Cc1cc(NC(=O)Nc2cccc(Cl)c2)n(-c2ccccn2)n1	/	1.17	-16.6	-67.9	1.68	/
COc1ccc(S(=O)(=O)N2CCc3ccccc32)cc1C(=O)NCC(c1ccco1)N1CCCC1 (configuration not stated)	/	0.81	19.0	10.9	0.891	/
Cc1ccc(S(=O)(=O)Nc2ccc(NC(=O)Nc3cccc(C(F)(F)F)c3)cc2)cc1	12.7	1.09	-8.9	-160.6	2.61*	0.9
COc1ccc(-c2nn(-c3ccccc3C)cc2CNCCc2cnc[nH]2)cc1F	-129.2	1.5	-49.7	-3.0	1.03	2.3*
COc1ccc(C(C(=O)NC2CCCC2)N(Cc2cccs2)C(=O)c2ccn[nH]2)cc1OC (configuration not stated)	-130.6	1.41	-41.3	-29.0	1.29	2.3*
CCOC(=O)c1sc(NC(=O)Nc2cccc(Cl)c2)cc1C	-0.7	1.12	-11.6	-103.7	2.04*	1
CC(=O)N1[C@H](C)C=C[C@]1(Cc1ccccc1)C(=O)NCCc1c[nH]c2ccccc12	/	0.84	16.0	0.8	0.992	/
CCOC(=O)CC1(NC(=O)C2CCC(=O)N(Cc3ccccc3OC)C2)CCCCC1 (configuration not stated)	/	0.86	14.0	0.9	0.991	/
Fc1cc(Br)ccc1NC(=S)NCCc1ccccc1	8.1	1.08	-7.8	-118.8	2.19*	0.9
Cc1ccc(N(CC(=O)NC2CCCCC2)C(=O)CNC(=O)c2ccco2)c(C)c1	/	0.933	6.7	4.6	0.954	/
CC(=O)Nc1ccc(NC(=O)Nc2ccc(C)c(C)c2)cc1	-5.1	0.785	21.5	-19.8	1.2	1.1
CN1C(=O)CSc2ccc(NC(=O)NCc3ccccc3)cc21	3.0	1.1	-10.5	-34.0	1.34	1
CCCc1cc(C(=O)Nc2nccs2)cs1	11.8	1.04	-4.0	66.5*	0.335	0.9
Cc1cccc(CN2CCC(C(=O)Nc3cccc(-c4cccc(F)c4)c3)CC2)n1	/	0.918	8.2	-88.2	1.88	/
CN(C)S(=O)(=O)c1cccc(NC(=O)C2CCN(S(=O)(=O)c3cccs3)CC2)c1	/	0.992	0.8	-27.4	1.27	/
Cc1cccc(C(=O)NNc2ncnc3c2cnn3C)c1	-48.4	2.13*	-113.2	0.3	0.997	1.5
COc1cccc(NC(=S)NC2CC3CCCC(C2)N3C2CCCC2)c1 (configuration not stated)	-22.3	1.24	-24.4	-30.3	1.3	1.2
Fc1cccc(NC(=S)NCc2ccc(Cl)cc2)c1	5.1	1.13	-13.1	-150.1	2.5*	0.9
SMILES	bIAP inhibitor	hIAP act	hIAP block	mIAP inh	mIAP activ	bIAP activator
Cc1cc(NC(=O)CC2Oc3ccccc3NC2=O)ccc1Br (configuration not stated)	/	1.03	-2.7	-3.1	1.03	/
CCN(c1ccccc1)S(=O)(=O)c1ccc(OC)c(NC(=O)Cn2cnc3c2c(=O)n(C)c(=O)n3C)c1	-10.8	1.02	-2.2	6.9	0.931	1.1
CCn1ncc(/C=N\NC(=O)c2ccc3c(c2)c(C)c(C)n3Cc2ccccc2)c1C	-347.4	0.897	10.3	-240.3	3.4*	4.5*
O=C(NCCN1CCN(Cc2ccccc2)CC1)Nc1cc(Cl)cc(Cl)c1	/	1.04	-4.4	-101.5	2.02*	/
O=C(Cc1csc(-c2ccccc2)n1)Nc1ccc(C(F)(F)F)cc1	16.0	1.04	-4.3	0.9	0.991	0.8
Cc1ccsc1C(=O)OC(C)C(=O)NC1CCCCC1C (configuration not stated)	/	1.05	-4.9	-4.4	1.04	/
CCC(=O)c1ccc(OC(C)C(=O)NC2(C#N)CCCCC2)cc1 (configuration not stated)	-1.3	1.14	-13.5	7.4	0.926	1
COc1ccc(C[C@H]2CN3C(=NC[C@@H]3Cc3ccccc3)N2C[C@H](C)NC(=O)CCC2CCCCC2)cc1	/	0.927	7.3	7.1	0.929	/
O=C(NCc1ccc2c(c1)OCO2)C1CCN(Cc2cnn(-c3ccccc3)c2-n2cccc2)CC1	-114.3	1.35	-35.3	-20.9	1.21	2.1*
CN(C(=O)COc1ncnc2sccc12)C1CCCCC1	/	0.896	10.4	1.3	0.987	/
CCOc1cc(/C=C2\CCC/C(=C\c3cc(Cl)c(O)c(OCC)c3)C2=O)cc(Cl)c1O	/	0.794	20.6	44.1*	0.559	0.3
N#Cc1sc2nc(-c3ccccc3)cc(-c3ccco3)c2c1N	11.3	0.959	4.1	48.1*	0.519	0.9
CCn1ncc([N+](=O)[O-])c1C(=O)Nc1c(C)nn(Cc2ccc(F)cc2)c1C	15.6	0.882	11.8	-1.6	1.02	0.8
Clc1cccc(Cl)c1CSc1nnc(-c2ccncc2)s1	/	2.06*	-105.8	1.6	0.984	/
COc1cc(NC(=O)C2CCN(S(=O)(=O)c3ccc(Cl)cc3)CC2)ccc1-n1cnnn1	-16.7	1.32	-32.0	-130.8	2.31*	1.2
C[C@@H](C(=O)Nc1ccc2ccccc2c1)[C@H]1C[C@]1(C)[C@H](NC(=O)c1cccnc1)c1ccccc1	18.3	0.869	13.1	-81.2	1.81	0.8
